This is a sample that favours compounds with a hit; in the whole collection about 2.3% have one here.
G6PDH CS = L. mesenteroides G6PDH inhibition counter-screen; Purified L. mesenteroides G6PDH, diaphorase/resazurin coupled fluorescence, 45 min; inhibition, % at 5 µM; hit rate 0.12% among 200,000; in the data active = inhibition above about 50%
Diaphorase inh = inhibits diaphorase or chemically oxidizes, flagging diaphorase assay artifacts; diaphorase resazurin-to-resorufin fluorescence, NADH, 16 min; bacterial (C. kluyveri) enzyme, not human; inhibition, % at 20 µM; hit rate 0.69% among 190,000;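 active = primary screen inhibition at 20 µM above a set limit, cut at about 50% in these data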
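Test system: bacterial diaphorase enzyme (C. kluyveri); Quantity: 0.14 U/mL diaphorase, enzyme working solution; Times: reaction incubation of 16 min at room temperature; Measured by: fluorescence of resorufin formed from resazurin, Ex 544/Em 590 nm; Benchmarks: positive control minus NADH, DMSO neutral control.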
FLuc act counter = firefly luciferase counter-screen for stimulation assays; P08659; 200,000 tested, under 10 active; ATPlite luciferase biochemical, luminescence, 10 min; 0 = ATP-free wells, 1 = DMSO control; activation factor at 10 µM;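 active = luciferase activation factor, scaled between plate controls, of at least 2 with compound at 10 µM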
Target sequence (P08659 whole entry, looked up): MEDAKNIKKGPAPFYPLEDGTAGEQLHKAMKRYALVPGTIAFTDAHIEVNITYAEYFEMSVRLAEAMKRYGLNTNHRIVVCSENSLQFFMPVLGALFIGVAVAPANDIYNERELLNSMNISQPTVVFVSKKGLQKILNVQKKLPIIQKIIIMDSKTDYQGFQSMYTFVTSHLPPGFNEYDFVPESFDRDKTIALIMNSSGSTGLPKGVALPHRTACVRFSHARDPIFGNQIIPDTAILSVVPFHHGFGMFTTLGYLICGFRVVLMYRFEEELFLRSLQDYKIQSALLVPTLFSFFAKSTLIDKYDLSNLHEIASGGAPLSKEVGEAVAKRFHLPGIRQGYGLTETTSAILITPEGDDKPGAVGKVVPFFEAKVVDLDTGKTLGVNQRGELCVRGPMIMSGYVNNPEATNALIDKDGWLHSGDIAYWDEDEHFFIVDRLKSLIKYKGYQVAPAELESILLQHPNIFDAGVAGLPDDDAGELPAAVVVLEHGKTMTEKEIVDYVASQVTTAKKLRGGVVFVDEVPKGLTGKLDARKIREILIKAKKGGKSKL
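test system = cell-free luciferase reagent | medium = PBS as buffer for the ATP substrate | dosing = test compounds dosed from 2 mM stocks in 100% DMSO | incubation = 10 min at ambient temperature | detection = luminescence measurement of luciferase light output | benchmarks = low control with PBS replacing ATP, high control enzyme plus ATP without compound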
Diaphorase act = activates diaphorase or chemically reduces, flagging diaphorase assay artifacts; Diaphorase/resazurin coupled assay, resorufin fluorescence, 16 min; stronger effect = higher value; 1 = vehicle wells, 0 = NADH-free wells; activation factor at 20 µM; hit rate 0.005% among 190,000; AID 1229;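 active = diaphorase activity raised at least twofold by the compound at 20 µM; inactive = activation factor below 2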
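Material: Clostridium kluyveri diaphorase, purified enzyme; Quantity: enzyme 0.07 U/mL final; Medium: HEPES pH 7.4 buffer with MgCl2 and Tween 20; Dosing: single compound dose of 20 µM, 1% DMSO final; Schedule: 16 min reaction at room temperature; Measured by: red resorufin fluorescence at 544/590 nm excitation/emission.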
FLuc inhib CS = inhibits firefly luciferase, flagging false hits in luciferase inhibition screens; ATPLite firefly luciferase biochemical luminescence, 10 min; inhibition, % at 10 µM; AID 1006; hit rate 1.5% among 200,000;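 active = inhibition above about 50% when tested at 10 µM, limit read from the data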
Large screens that a line does not name were inactive.

COc1ccc(NC(=O)c2ccc3nc[nH]c3c2)c(OC)c1	none
O=C(N/N=C/C(Cl)=C\c1ccccc1)c1cnccn1	none
Cc1cc(/C=N/NC(=O)c2cccs2)c(C)n1-c1ccccc1	FLuc inhib CS 91.2
Nc1n[nH]c(-c2ccccc2)c1-c1ccccc1	none
N/C(=N\OC(=O)c1ccccc1Cl)c1ccc(Cl)cc1	FLuc inhib CS 56
CCN(CC)c1ccc(N=Nc2ncn[nH]2)cc1	FLuc inhib CS 82
O=C(c1ccccc1)c1nnc(-c2ccccc2F)o1	FLuc inhib CS 78
Cc1cc(C(=O)CSc2nnc(-c3cccnc3)n2-c2ccccc2F)c(C)n1CC1CCCO1 (configuration not stated)	none
CCCn1c(C)cc(C(=O)CSc2nnc3n(CCC)c(=O)c4ccccc4n23)c1C	none
C/C(=N\OC(=O)c1ccc(Cl)cc1)c1nccs1	FLuc inhib CS 72
C=CCN(CC=C)c1nc2ccccc2nc1C(C#N)C(=O)OC(C)C (configuration not stated)	none
Cc1cc(C(=O)Cn2nc(C(=O)O)c3ccccc3c2=O)c(C)n1C1CC1	none
Cn1nc(C(=O)Nc2ccc(S(=O)(=O)N3CCOCC3)cc2)c2ccccc2c1=O	none
CCOC(=O)CN1N=C(/C=C/c2ccc(C)cc2)CCC1=O	none
Cc1ccnc(N2CCC(C(=O)NNC(=O)COc3cccc4ccccc34)CC2)n1	none
CC1=[N+](C)c2c(ccc3cccnc23)C1(C)C	Diaphorase inh 65
COc1ccc(NC(=S)NCCc2c(C)[nH]c3ccc(OC)cc23)cc1	none
COC(=O)c1ccc(-c2nc3cc(Cl)c(N)cc3s2)cc1	FLuc inhib CS 85
Cn1c(/N=C/c2cc(Cl)ccc2O)nc2ccccc21	none
COc1ccc2nc(NC(=O)c3cnccn3)sc2c1	FLuc inhib CS 63
O=C(/C=C/Nc1ccccc1)c1ccccc1	FLuc inhib CS 92
Cc1ccc(S(=O)(=O)N2CCC(=O)N(C(COCc3cccc(C(F)(F)F)c3)C(C)C)CC2)cc1 (configuration not stated)	none
CCOC(=O)c1c(C)oc2c1c(C=NCc1ccccn1)c(O)c1ccccc12	Diaphorase inh 63.6
COc1ccc2cc(/C(C)=N/NC(=O)c3cc(-c4cccnc4)nc4ccccc34)ccc2c1	none
Cc1cc(C)nc(NC(=O)c2ccc3c(c2)OCO3)c1	FLuc inhib CS 56
O=C(N/N=C/c1ccc([N+](=O)[O-])o1)c1cc(-c2ccc(-c3ccccc3)cc2)nc2ccccc12	FLuc inhib CS 93
COc1cc(NC(C)=O)c2ncccc2c1[N+](=O)[O-]	Diaphorase inh 61.3
O=C(N/N=C/c1ccc(N2CCOCC2)cc1)c1ccc(NS(=O)(=O)c2cccs2)cc1	none
Cc1cc(/C=N/NC(=O)c2cccc([N+](=O)[O-])c2)c(C)n1-c1ccccc1	FLuc inhib CS 65.5
COc1ccc(/C=N/Nc2nccnc2Cl)c(OC)c1	FLuc inhib CS 52
C/C(=N\OC(=O)c1ccc(Cl)c(Cl)c1)c1sc(C)nc1C	none
COc1ccc(NC(=O)N2CCC(n3cnc4ccccc43)CC2)cc1	none
Cc1oc(C(C)(C)C)cc1C(=O)Nc1cccc(C(=O)O)c1	none
CCc1nnc(NC(=O)CCn2cnc3ccccc3c2=O)s1	none
O=C(CC12CC3CC(CC(C3)C1)C2)NCC(=O)N1CCc2ccccc2C1	none
CC(/C=N\NC(=O)c1cc(C)oc1C)=C\c1ccccc1	FLuc inhib CS 76.3
Cn1c(-c2ccc(Br)o2)nc2ccccc21	FLuc inhib CS 82.7
CC(=O)Oc1ccc(N(C(C)=O)S(=O)(=O)c2ccc(C)c([N+](=O)[O-])c2)cc1	none
O=C(CSc1nnc(SCc2ccc(Cl)cc2)s1)N/N=C/c1c(Cl)cccc1Cl	none
Cn1c(-c2ccc(Br)o2)nc2cc(Br)ccc21	FLuc inhib CS 63.7
CN1C(=O)/C(=C/c2ccccc2OCc2ccc(C(=O)O)cc2)NC1=S	Diaphorase inh 58
Cc1cc2ccccn2c1C(=O)c1ccc([N+](=O)[O-])o1	none
COc1ccc(C(=O)N/N=C/c2cc3ccccc3[nH]c2=S)cc1	Diaphorase inh 55
CCCCOC(=O)Nc1nc2ccc(OC)cc2s1	none
Oc1ccc(/C=N/Nc2nccnc2Cl)c(O)c1	none
O=C(/C=C/Nc1ccc(F)cc1Br)c1ccccc1	FLuc inhib CS 96
Oc1ccc(COCc2ccccc2)c2cccnc12	none
CCn1c(/C=C/c2ccccc2)nc2ccccc21	FLuc inhib CS 87
C/C(=N/OC(=O)c1ccc(C)cc1)c1cccs1	FLuc inhib CS 98
Cn1cc(C(=O)c2ccccc2)cc1-c1nc2ccccc2n1C	none
C=CCOC(=O)C1=C[C@H](c2ccc(Br)cc2)[C@@H](CCCO)[C@H](OCC)O1	Diaphorase inh 55.3
CCOc1ccc(N=Cc2c(O)c3ccccc3oc2=O)cc1	FLuc inhib CS 78
N/C(=N\OC(=O)c1ccccc1Cl)c1ccccc1	FLuc inhib CS 94
N/C(=N\OC(=O)CCC1CCCC1)c1ccccn1	FLuc inhib CS 84
O=C(N/N=C/c1ccccn1)c1ccc([N+](=O)[O-])cc1	FLuc inhib CS 67
COc1cc(NC(=O)CN(C)S(=O)(=O)c2ccc(C)cc2)cc(OC)c1	none
Cc1nc2nc(-c3ccco3)[nH]n2c(=O)c1C	none
O=C(c1cc(-c2ccco2)nc2ccccc12)N1CCN(c2ccc(F)cc2)CC1	none
O=C(/C=C\Nc1ccc(Br)cc1)c1cccnc1	FLuc inhib CS 84
CCN(CC)CCNC(=O)c1ccc(CS(=O)(=O)c2ccc(Br)cc2)o1	none
O=C(CSc1nnc(NC(=O)c2ccccc2F)s1)Nc1ccccc1F	FLuc inhib CS 89
CCc1nnc(/N=C/c2c(O)n(-c3ccc(Cl)cn3)c(=O)c3ccccc23)s1	FLuc inhib CS 66.4
O=Cc1cccn1-c1nccc(-c2ccco2)n1	none
COc1ccc2c(c1)CC/C2=N\OC(=O)c1ccccc1OC	FLuc inhib CS 71.5
CC(C)(C)Nc1ncnc2c1cnn2-c1ccccc1	FLuc inhib CS 65.8
COc1cc(SC)ccc1C(=O)Nc1ncc(C)s1	FLuc inhib CS 93
CCCOc1ccc(-c2nnc(N)s2)cc1	FLuc inhib CS 60.2
CC(C)CC(=O)NC(=S)Nc1sc2c(c1C(N)=O)CCC2	none
CCOC(=O)C1CCN(S(=O)(=O)Cc2ccccc2)CC1	G6PDH CS 50.7
O=C(c1ccc(N2CCOCC2)cc1)c1cccs1	FLuc inhib CS 66
CCOC(=O)N1CCN(Cc2ccccn2)CC1	none
O=C(N/N=C/c1ccc(Br)cc1)c1ccc(F)cc1	none
O=C(N/N=C/c1ccccn1)c1ccc(N/N=C/c2ccccn2)cc1	FLuc inhib CS 72
COc1cc(OC)cc(C(=O)N(CCCN2C(=O)c3cccc4cccc(c34)C2=O)c2cccc(OC)c2)c1	Diaphorase inh 52.6
